According to ChEMBL document CHEMBL2321850, “Fragment-based discovery of 8-hydroxyquinoline inhibitors of the HIV-1 integrase-lens epithelium-derived growth factor/p75 (IN-LEDGF/p75) interaction” (J Med Chem, 2013):

Key:
LNCaP = assay: Cytotoxicity against human LNCAP cells assessed as inhibition of cell proliferation after 72 hrs by MTT assay; type: cell-based
MT4 = assay: Cytotoxicity against human MT4 cells assessed as cell viability after 72 hrs by MTT assay; type: cell-based; conditions: mt4, 72 h
Outline: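 MT-4 cells exposed to fivefold serial dilutions of compound run in parallel with the antiviral MTT cytopathic-effect assay; CC50 taken as the concentration killing 50% of MT-4 cells.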

[1] = Selectivity index, ratio of CC50 for human MT4 cells to EC50 for HIV infected human MT4 cells; type: toxicity, cell-based; conditions: MT4 cells (CC50) and HIV-infected MT4 cells (EC50)
Outline: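 MT-4 cells infected with 100 to 300 CCID50 of HIV in the presence of fivefold serial compound dilutions. Protection against virus-induced cytopathic effect was read by MTT to give EC50. CC50 came from parallel MTT viability testing of uninfected MT-4 cells. Selectivity index was calculated as CC50/EC50.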

[2] = Inhibition of HIV-1 His6-tagged integrase interaction to FLAG-tagged LEDGF/p75 preincubated for 30 mins prior to LEDGF/p75 addition measured after 60 mins by alphascreen assay; design: species or system Human immunodeficiency virus 1
Outline: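 His6-tagged IN (300 nM final) preincubated with compound (20 µM final) 30 min at 4 °C, then FLAG-LEDGF/p75 (300 nM final) added for 60 min at 4 °C; Ni-chelate donor and anti-FLAG acceptor beads (20 µg/mL each) added, 1 h at 30 °C, light-protected; acceptor-bead emission read.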

[3] = tested on: Human immunodeficiency virus; assay: Antiviral activity against HIV infected human MT4 cells assessed as decrease of virus-induced cytopathic effect after 72 hrs by MTT assay; type: functional, organism-based; conditions: Human immunodeficiency virus 1, MT4, 72 h
Outline: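 MT-4 cells infected with 100 to 300 CCID50 of HIV (CCID50 from virus-stock titration on MT-4) in presence of fivefold serial compound dilutions; protection from viral cytopathic effect read by MTT; EC50 = concentration giving 50% protection. CC50 in MT-4 cells measured in parallel.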

[4] = target: T1, Human immunodeficiency virus type 1 integrase (Human immunodeficiency virus 1, UniProt Q7ZJM1); assay: Inhibition of HIV-1 integrase strand transfer activity
T1 sequence (Q7ZJM1 whole entry): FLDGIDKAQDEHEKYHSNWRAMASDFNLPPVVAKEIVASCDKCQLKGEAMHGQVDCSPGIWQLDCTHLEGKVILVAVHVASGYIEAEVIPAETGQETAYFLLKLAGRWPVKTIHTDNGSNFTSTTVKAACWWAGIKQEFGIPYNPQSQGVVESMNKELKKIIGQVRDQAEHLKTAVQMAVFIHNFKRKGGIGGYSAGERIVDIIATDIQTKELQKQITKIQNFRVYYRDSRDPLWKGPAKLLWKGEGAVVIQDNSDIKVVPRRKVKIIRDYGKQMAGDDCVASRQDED

[5] = target: T1, Human immunodeficiency virus type 1 integrase; assay: Inhibition of HIV-1 integrase 3'-processing activity
[6] = tested on: Human immunodeficiency virus 1; assay: Inhibition of HIV-1 FLAG-6x-His-tagged integrase interaction to FLAG-tagged LEDGF/p75 at 10 uM preincubated for 30 mins prior to LEDGF/p75 addition measured after 60 mins by quenching assay
[7] = Cytotoxicity against human LNCAP cells assessed as growth inhibition at 10 uM after 72 hrs by MTT assay; type: cell-based; conditions: read-out: Activity

| SMILES | CC50 (LNCaP) [µM] | CC50 (MT4) [µM] | selectivity ratio [1] | IC50 [2] [µM] | EC50 [3] [µM] | IC50 [4] [µM] | IC50 [5] [µM] | inhibition [6] [%] | inhibition at 72 h, 10 µM [7] [%] |
| --- | --- | --- | --- | --- | --- | --- | --- | --- | --- |
| Cc1ccc(NCc2ccc(O)c3ncccc23)cc1 | > 10 | 36.5 | 2 | 3.3 | 15.4 | > 20 | > 20 | < 50 | – |
| Cc1cccc(NCc2ccc(O)c3ncccc23)c1 | > 10 | 9 | – | 4 | > 9 | > 20 | > 20 | < 50 | – |
| Oc1ccc(CNc2ccc(C(F)(F)F)cc2)c2cccnc12 | > 10 | 9 | – | 2.1 | > 9 | > 20 | > 20 | < 50 | – |
| CCC(=O)NC(c1ccc(OC)c(OC)c1)c1cc(Cl)c2cccnc2c1O (configuration not stated) | 3 | – | – | 4 | – | > 20 | > 20 | < 50 | – |
| Oc1ccc(CN2CCN(c3ccccc3)CC2)c2cccnc12 | 5 | – | – | 2.1 | – | > 20 | > 20 | < 50 | – |
| Cc1cccc(NCc2ccc(O)c3ncccc23)c1C | > 10 | 13 | – | 3 | > 13 | > 20 | > 20 | < 50 | – |
| CCOCc1ccc(O)c2ncccc12 | 2 | – | – | 2.4 | – | > 20 | > 20 | < 50 | – |
| CCN1CCN(Cc2ccc(O)c3ncccc23)CC1 | > 10 | 42 | – | 1.2 | > 42 | > 20 | > 20 | < 50 | – |
| Cc1ccc(NCc2ccc(O)c3ncccc23)cc1C | > 10 | 33.5 | 2 | 4.6 | 17.9 | > 20 | > 20 | < 50 | – |
| Cc1ccccc1NCc1ccc(O)c2ncccc12 | > 10 | 9 | – | 1.4 | > 9 | > 20 | > 20 | < 50 | 0 |
| Oc1ccc(CN2CCN(c3ccccn3)CC2)c2cccnc12 | > 10 | 9 | – | 1.9 | > 9 | > 20 | > 20 | < 50 | – |
| CCC(=O)NC(c1ccccc1OC)c1ccc2cccnc2c1O (configuration not stated) | 0.58 | – | – | 2 | – | > 20 | > 20 | < 50 | – |
| CCC(=O)NC(c1cccs1)c1cc([N+](=O)[O-])c2cccnc2c1O (configuration not stated) | 5 | – | – | 3.5 | – | > 20 | > 20 | < 50 | – |
| Oc1ccc(CNc2cccc(C(F)(F)F)c2)c2cccnc12 | > 10 | 10 | – | 2.9 | > 10 | > 20 | > 20 | < 50 | – |
| COc1cccc(C(NC(C)=O)c2ccc3cccnc3c2O)c1 (configuration not stated) | 0.58 | – | – | 2 | – | > 20 | > 20 | < 50 | – |
| CCCC(=O)NC(c1ccc(OC)cc1)c1ccc2cccnc2c1O (configuration not stated) | 0.62 | – | – | 4 | – | > 20 | > 20 | < 50 | – |
| CCOC(=O)C1CCCN(Cc2ccc(O)c3ncccc23)C1 (configuration not stated) | > 10 | 9 | – | 2 | > 9 | > 20 | > 20 | < 50 | – |
| COc1cccc(NCc2ccc(O)c3ncccc23)c1 | 5 | – | – | 3.2 | – | > 20 | > 20 | < 50 | – |
| CCOC(=O)C1CCN(Cc2ccc(O)c3ncccc23)CC1 | > 10 | – | – | 2.2 | – | > 20 | > 20 | < 50 | – |
| Oc1ccc(CNc2ccccc2F)c2cccnc12 | > 10 | 9 | – | 3.7 | > 9 | > 20 | > 20 | < 50 | – |
| Oc1ccc(CN2CCCCC2)c2cccnc12 | > 10 | 9 | – | 0.4 | > 9 | > 20 | > 20 | < 50 | – |

| SMILES | CC50 (LNCaP) [µM] | CC50 (MT4) [µM] | selectivity ratio [1] | IC50 [2] [µM] | EC50 [3] [µM] | IC50 [4] [µM] | IC50 [5] [µM] | inhibition [6] [%] | inhibition at 72 h, 10 µM [7] [%] |
| --- | --- | --- | --- | --- | --- | --- | --- | --- | --- |
| CCOc1ccc(NCc2ccc(O)c3ncccc23)cc1 | > 10 | 11 | – | 4 | > 11 | > 20 | > 20 | < 50 | – |
| CCC(=O)NC(c1ccc(OC)cc1)c1cc([N+](=O)[O-])c2cccnc2c1O (configuration not stated) | > 10 | 10 | – | 2.6 | > 10 | > 20 | > 20 | < 50 | – |
| CCCC(=O)NC(c1ccccc1)c1ccc2cccnc2c1O (configuration not stated) | 0.68 | – | – | 1.4 | – | > 20 | > 20 | < 50 | – |
| O=C(CC(Sc1cccc2cccnc12)c1ccc(F)cc1)c1cccs1 (configuration not stated) | > 10 | – | – | 3 | – | > 20 | > 20 | < 50 | 21 |
| CC(=O)NC(c1ccccc1)c1cc(Cl)c2cccnc2c1O (configuration not stated) | 0.74 | – | – | 3 | – | > 20 | > 20 | < 50 | – |
| Cc1cccc(NCc2ccc(O)c3ncccc23)n1 | > 10 | 2 | – | 2.8 | > 2 | > 20 | > 20 | < 50 | – |
| Oc1ccc(Cl)c2cccnc12 [CLOXYQUIN] | 5 | – | – | 3.6 | – | > 20 | > 20 | < 50 | – |
| CN1CCN(Cc2ccc(O)c3ncccc23)CC1 | > 10 | 35 | – | 0.8 | > 35 | > 20 | > 20 | < 50 | – |
| Oc1ccccc1C(Nc1nccs1)c1ccc2cccnc2c1O (configuration not stated) | 2.4 | – | – | 4.7 | – | > 20 | > 20 | < 50 | – |
| Oc1c(Cl)cc(Cl)c2cccnc12 [CHLOROXINE] | 2.5 | – | – | 4.3 | – | > 20 | > 20 | < 50 | – |
| Oc1ccc(CNc2ccccc2Cl)c2cccnc12 | > 10 | 34 | – | 4.8 | > 34 | > 20 | > 20 | < 50 | – |
| Oc1ccc(Cc2ccc(O)c3ncccc23)c2cccnc12 | 0.1 | – | – | 2 | – | > 20 | > 20 | < 50 | – |
| O=C(CC(Sc1cccc2cccnc12)c1ccc(OC(F)F)cc1)c1ccco1 (configuration not stated) | 0.8 | 2 | – | 3 | > 2 | > 20 | > 20 | < 50 | 73 |
| Cc1ccc(S(=O)(=O)NC(=O)Oc2cccc3cccnc23)cc1 | > 10 | 2 | – | 1.7 | > 2 | > 20 | > 20 | < 50 | 13 |
| Oc1ccc(CN2CCN(Cc3ccccc3)CC2)c2cccnc12 | > 10 | 11 | – | 2.2 | > 11 | > 20 | > 20 | < 50 | – |
| COc1ccc(C(NC(C)=O)c2cc([N+](=O)[O-])c3cccnc3c2O)cc1OC (configuration not stated) | > 10 | 42 | – | 3.9 | > 42 | > 20 | > 20 | < 50 | – |
| CCC(=O)NC(c1ccco1)c1cc(Cl)c2cccnc2c1O (configuration not stated) | 0.72 | – | – | 4 | – | > 20 | > 20 | < 50 | – |
| CC(=O)NC(c1ccc(N(C)C)cc1)c1cc(Cl)c2cccnc2c1O (configuration not stated) | 0.62 | – | – | 4 | – | > 20 | > 20 | < 50 | – |
| CCOC(=O)N1CCN(Cc2ccc(O)c3ncccc23)CC1 | > 10 | 9 | – | 1.5 | > 9 | > 20 | > 20 | < 50 | – |
| Cc1cccnc1NCc1ccc(O)c2ncccc12 | > 10 | 11 | – | 3.5 | > 11 | > 20 | > 20 | < 50 | – |
